Test results as given in PMC11758009 (Scientific Reports, 2025).

What was measured:
[1] = test system: LAT1, LAT2, LAT3, LAT4, B^0AT1, ATB^0,+; conditions: cited from earlier work
LAT3 = LAT3 (Homo sapiens, UniProt O75387); assay: Xenopus oocyte expression system, L-[14C]leucine uptake by LAT3; assay type: cell-based; conditions: 1 and 10 µM compound; 50 µM substrate; 30 min
Method in brief: (§1)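 Defolliculated Xenopus laevis oocytes injected with transporter cRNA (25 ng/oocyte), assayed 2–4 days after injection. Uptake at room temperature of 50 µM radiolabelled substrate with test compound at 1 or 10 µM. Buffers were ND96 (pH 7.5) for Na⁺-dependent transport, or a Na⁺-free version with choline chloride. Scintillation counting; mean ± S.D., n = 5–13, three independent oocyte batches.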

LAT2 = LAT2 (Homo sapiens, UniProt Q9UHI5); assay: Xenopus oocyte expression system, L-[14C]alanine uptake by LAT2; assay type: cell-based; conditions: 1 and 10 µM compound; 50 µM substrate; 30 min
Method in brief: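 Defolliculated Xenopus laevis oocytes were injected with polyadenylated human LAT2 cRNA (25 ng/oocyte) plus equimolar 4F2hc cRNA. Water-injected oocytes served as controls. After 2–4 days, oocytes took up 50 µM ¹⁴C-labelled substrate for 30 min at room temperature, with or without test compound, in ND96 (pH 7.5) or its Na⁺-free choline chloride version. Radioactivity was determined by liquid scintillation counting.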

ASCT1 = ASCT1 (Homo sapiens, UniProt P43007); assay: Xenopus oocyte expression system, L-[14C]alanine uptake by ASCT1; assay type: cell-based; conditions: 1 and 10 µM compound; 50 µM substrate; 30 min; ND96
Method in brief: as §1

HEK293-hLAT1 cells = assay: Cell proliferation assay; assay type: cell-based; conditions: Homo sapiens, 72 h, read-out: GI50 (proliferation)
Method in brief: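 HEK293 cells stably expressing human LAT1, kept in MEM with 10% FBS, non-essential amino acids and G418 (0.9 mg/mL) at 37 °C and 5% CO₂. Seeded at 1.5 × 10³ cells/well on poly-D-lysine and treated next day with test compound (0.003–30 µM) for 72 h. CCK-8 read-out. Inhibition = (C–T)/(C–T₀) × 100, with T₀ at 0 h. GI50 from curve fit; mean ± S.D., n = 4.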

TAT1 = TAT1 (Homo sapiens, UniProt Q8TF71); assay: Xenopus oocyte expression system, L-[14C]tyrosine uptake by TAT1; assay type: cell-based; conditions: 1 and 10 µM compound; 50 µM substrate; 30 min; Na+-free
Method in brief: (§2)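 Defolliculated Xenopus laevis oocytes injected with transporter cRNA (25 ng/oocyte) or with water as control, assayed 2–4 days after injection. Uptake over 30 min at room temperature of 50 µM labelled substrate: L-[¹⁴C]leucine for ATB0,+, L-[¹⁴C]tyrosine for TAT1, L-[¹⁴C]cystine for b0,+. Test compound at 1 or 10 µM. Scintillation counting; mean ± S.D., n = 5–13, three oocyte batches.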

ASCT2 = ASCT2 (Homo sapiens, UniProt Q15758); assay: Xenopus oocyte expression system, L-[14C]alanine uptake by ASCT2; assay type: cell-based; conditions: 1 and 10 µM compound; 50 µM substrate; 30 min; ND96
Method in brief: as §1

y^+LAT1 = y^+LAT1 (Homo sapiens, UniProt Q9UM01); assay: Xenopus oocyte expression system, L-[14C]leucine uptake by y+LAT1; assay type: cell-based; conditions: 1 and 10 µM compound; 50 µM substrate; 30 min; ND96
Method in brief: (§3)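 Defolliculated Xenopus laevis oocytes injected with transporter cRNA (25 ng/oocyte) plus equimolar 4F2hc cRNA, and assayed 2–4 days later. Uptake of 50 µM L-[¹⁴C]leucine at room temperature with test compound at 1 or 10 µM. Buffers were ND96 (pH 7.5) or a Na⁺-free version with choline chloride in place of NaCl. Scintillation counting; mean ± S.D., n = 5–13, three oocyte batches.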

SNAT4 = SNAT4 (Homo sapiens, UniProt Q969I6); assay: Xenopus oocyte expression system, L-[14C]alanine uptake by SNAT4; assay type: cell-based; conditions: 10 µM compound; 50 µM substrate; 30 min; ND96
Method in brief: as §1

LAT1 [2] = molecular target: T1, LAT1 (Homo sapiens, UniProt Q01650); assay: Inhibition of L-[14C]leucine uptake in HEK293-hLAT1 cells; assay type: cell-based
Method in brief: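 HEK293-hLAT1 cells grown 2 days on poly-D-lysine, then preincubated 10 min at 37 °C in Na⁺-free choline-HBSS (HEPES, pH 7.4). L-[¹⁴C]leucine (1–400 µM) uptake for 1 min, with test compound added from DMSO alongside the substrate at two levels (0.1/0.5 or 1/5 µM) or with DMSO alone. Cells washed ice-cold, lysed in NaOH, counted by scintillation, normalised to BCA protein. Michaelis–Menten and Lineweaver–Burk fits gave Ki; mean ± S.D., n = 4.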
Target sequence in this assay (Q01650 whole entry): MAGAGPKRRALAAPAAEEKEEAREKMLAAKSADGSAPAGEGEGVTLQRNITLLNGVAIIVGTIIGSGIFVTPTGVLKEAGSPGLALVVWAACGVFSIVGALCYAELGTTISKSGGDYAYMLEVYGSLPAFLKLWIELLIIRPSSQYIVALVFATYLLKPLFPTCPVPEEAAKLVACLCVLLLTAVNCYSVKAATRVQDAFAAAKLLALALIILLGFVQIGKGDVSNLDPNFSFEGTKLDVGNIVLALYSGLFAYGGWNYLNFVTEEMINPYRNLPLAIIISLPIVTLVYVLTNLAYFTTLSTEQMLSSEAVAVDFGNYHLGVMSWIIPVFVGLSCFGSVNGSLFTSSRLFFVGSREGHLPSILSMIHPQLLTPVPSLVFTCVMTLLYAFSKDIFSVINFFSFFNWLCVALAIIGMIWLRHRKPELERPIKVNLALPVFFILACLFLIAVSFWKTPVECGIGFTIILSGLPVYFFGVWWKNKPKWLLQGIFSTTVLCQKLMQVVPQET
Target sequence in this assay (P08195 103-630 partner): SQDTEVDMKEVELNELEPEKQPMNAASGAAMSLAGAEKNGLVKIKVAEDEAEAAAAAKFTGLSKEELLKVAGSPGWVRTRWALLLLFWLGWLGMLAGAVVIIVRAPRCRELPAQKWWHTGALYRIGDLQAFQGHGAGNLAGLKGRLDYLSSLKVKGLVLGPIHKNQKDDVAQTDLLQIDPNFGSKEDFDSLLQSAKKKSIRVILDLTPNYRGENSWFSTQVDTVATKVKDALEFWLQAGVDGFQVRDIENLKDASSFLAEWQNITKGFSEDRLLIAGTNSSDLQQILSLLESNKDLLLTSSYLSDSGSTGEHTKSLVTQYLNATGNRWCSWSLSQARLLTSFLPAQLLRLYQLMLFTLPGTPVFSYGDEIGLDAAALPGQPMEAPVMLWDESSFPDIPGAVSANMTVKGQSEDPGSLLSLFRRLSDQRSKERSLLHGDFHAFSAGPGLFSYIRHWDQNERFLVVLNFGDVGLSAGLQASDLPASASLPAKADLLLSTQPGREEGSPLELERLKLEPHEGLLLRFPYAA

SNAT3 = SNAT3 (Homo sapiens, UniProt Q99624); assay: Xenopus oocyte expression system, L-[14C]glutamine uptake by SNAT3; assay type: cell-based; conditions: 1 and 10 µM compound; 50 µM substrate; 30 min; ND96
Method in brief: as §1

B^0AT1 = B^0AT1 (Homo sapiens, UniProt Q695T7); assay: Xenopus oocyte expression system, L-[14C]leucine uptake by B0AT1; assay type: cell-based; conditions: 1 and 10 µM compound; 50 µM substrate; 30 min; ND96
Method in brief: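 B⁰AT1 cRNA (25 ng/oocyte) co-injected with equimolar collectrin cRNA into defolliculated Xenopus laevis oocytes, assayed 2–4 days later. Uptake of 50 µM L-[¹⁴C]leucine over 30 min at room temperature in ND96 (pH 7.5), with test compound at 1 or 10 µM. Water-injected oocytes served as controls. Scintillation counting; mean ± S.D., n = 5–13, three oocyte batches.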

LAT1 [3] = molecular target: T1, LAT1; assay: Temperature-dependent uptake of 14C-labeled compound in HEK293-hLAT1 cells; assay type: cell-based; conditions: 1 µM 14C-labeled compound, 1 min, 37 °C vs on ice
Method in brief: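 HEK293-hLAT1 cells in Na⁺-free HBSS given 1 µM ¹⁴C-labelled test compound, or 1 µM L-[¹⁴C]leucine for comparison, for 1 min on ice or at 37 °C. Cell-associated radioactivity measured by scintillation counting of the lysate.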
Target sequence in this assay (Q01650 whole entry): as the sequence (Q01650 whole entry) above
Target sequence in this assay (P08195 103-630 partner): as the sequence (P08195 103-630 partner) above

SNAT2 = SNAT2 (Homo sapiens, UniProt Q96QD8); assay: Xenopus oocyte expression system, L-[14C]alanine uptake by SNAT2; assay type: cell-based; conditions: 1 and 10 µM compound; 50 µM substrate; 30 min; ND96
Method in brief: as §1

[4] = liver; cited from earlier work
SNAT1 = SNAT1 (Homo sapiens, UniProt Q9H2H9); assay: Xenopus oocyte expression system, L-[14C]alanine uptake by SNAT1; assay type: cell-based; conditions: 1 and 10 µM compound; 50 µM substrate; 30 min; ND96
Method in brief: as §1

human LAT2 = human LAT2 (Homo sapiens, UniProt Q9UHI5); assay: Inhibition of L-[14C]alanine uptake in HEK293-hLAT2 cells; assay type: cell-based; conditions: 0.1, 1 and 10 µM compound, 1 µM L-[14C]alanine
Method in brief: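 Stable HEK293-hLAT2 cells were seeded at 2.4 × 10⁵ cells/well on poly-D-lysine and grown 2 days. They were pre-incubated 10 min at 37 °C in Na⁺-free HBSS (choline chloride, 25 mM HEPES, pH 7.4). Uptake of 1 µM L-[¹⁴C]alanine ran for 1 min, with test compound (from DMSO stocks) added together with substrate. Cells were washed ice-cold, lysed in 0.1 N NaOH, counted by liquid scintillation, and lysate protein was measured by BCA.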

biliary tract cancer = conditions: phase II, patients with biliary tract cancer; cited from earlier work
[5] = patients with advanced solid tumors; cited from earlier work
S2-LAT2 cells = conditions: LAT2-expressing cells; cited from earlier work
SNAT5 = SNAT5 (Homo sapiens, UniProt Q8WUX1); assay: Xenopus oocyte expression system, L-[14C]glutamine uptake by SNAT5; assay type: cell-based; conditions: 1 and 10 µM compound; 50 µM substrate; 30 min; ND96
Method in brief: as §1

S2-LAT1 cells = conditions: LAT1-expressing cells; cited from earlier work
LAT4 = LAT4 (Homo sapiens, UniProt Q8N370); assay: Xenopus oocyte expression system, L-[14C]leucine uptake by LAT4; assay type: cell-based; conditions: 1 and 10 µM compound; 50 µM substrate; 30 min
Method in brief: as §1

LAT1 [6] = molecular target: T1, LAT1; assay: Xenopus oocyte expression system, L-[14C]leucine uptake by LAT1; assay type: cell-based; conditions: 50 µM substrate, 30 min, Na+-free
Method in brief: as §3
Target sequence in this assay (Q01650 whole entry): as the sequence (Q01650 whole entry) above
Target sequence in this assay (P08195 102-630 partner): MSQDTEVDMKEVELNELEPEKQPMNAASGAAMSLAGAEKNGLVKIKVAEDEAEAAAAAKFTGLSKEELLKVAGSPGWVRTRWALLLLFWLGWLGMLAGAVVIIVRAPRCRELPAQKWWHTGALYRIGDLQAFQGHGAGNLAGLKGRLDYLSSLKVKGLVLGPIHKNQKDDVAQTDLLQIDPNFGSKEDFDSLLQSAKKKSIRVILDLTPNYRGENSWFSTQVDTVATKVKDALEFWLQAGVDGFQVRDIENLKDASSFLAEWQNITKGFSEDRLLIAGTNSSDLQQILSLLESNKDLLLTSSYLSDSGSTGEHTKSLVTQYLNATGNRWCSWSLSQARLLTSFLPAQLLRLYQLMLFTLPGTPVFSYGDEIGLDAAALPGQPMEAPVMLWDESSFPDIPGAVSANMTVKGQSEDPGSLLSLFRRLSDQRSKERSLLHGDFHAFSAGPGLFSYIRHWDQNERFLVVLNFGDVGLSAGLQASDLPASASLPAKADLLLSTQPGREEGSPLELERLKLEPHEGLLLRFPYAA

LAT1 [7] = molecular target: T1, LAT1; assay: Sustained inhibition assay; assay type: cell-based; conditions: reduction in inhibition over first 10 min after washout relative to 0 min
Method in brief: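 HEK293-hLAT1 cells exposed to test compound or 0.6% DMSO control in culture medium for 30 min at 37 °C. Washed three times and kept in fresh medium for 0, 10, 20, 30 or 60 min or 24 h. Then rinsed with Na⁺-free HBSS and given 1 µM L-[¹⁴C]leucine for 1 min. Uptake taken as % of control at each time. Reduction rate = (%uptake 10 min – %uptake 0 min)/(100 – %uptake 0 min) × 100. Three independent experiments, each in quadruplicate.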
Target sequence in this assay (Q01650 whole entry): as the sequence (Q01650 whole entry) above
Target sequence in this assay (P08195 103-630 partner): as the sequence (P08195 103-630 partner) above

y^+LAT2 = y^+LAT2 (Homo sapiens, UniProt Q92536); assay: Xenopus oocyte expression system, L-[14C]leucine uptake by y+LAT2; assay type: cell-based; conditions: 1 and 10 µM compound; 50 µM substrate; 30 min; ND96
Method in brief: as §3

ATB^0,+ = ATB^0,+ (Homo sapiens, UniProt Q9UN76); assay: Xenopus oocyte expression system, L-[14C]leucine uptake by ATB0,+; assay type: cell-based; conditions: 1 and 10 µM compound; 50 µM substrate; 30 min; ND96
Method in brief: as §2

HEK293-hLAT2 cells = assay: Cell proliferation assay; assay type: cell-based, human; conditions: 72 h, 0.003-30 µM
Method in brief: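 HEK293 cells stably expressing human LAT2, kept under G418 selection at 37 °C and 5% CO₂, were seeded at 1.5 × 10³ cells/well on poly-D-lysine. Next day they were exposed to test compound for 72 h, and cell number was read with CCK-8. Inhibition was calculated as (C – T)/(C – T₀) × 100, with T₀ taken at 0 h. GI₅₀ is the concentration giving 50% inhibition. Mean ± S.D., n = 4.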

b^0,+ = assay: Xenopus oocyte expression system, L-[14C]cystine uptake by b0,+; assay type: cell-based; conditions: 1 and 10 µM compound; 50 µM substrate; 30 min; Na+-free
Method in brief: as §2

Sequence of SNAT4 (Q969I6 whole entry): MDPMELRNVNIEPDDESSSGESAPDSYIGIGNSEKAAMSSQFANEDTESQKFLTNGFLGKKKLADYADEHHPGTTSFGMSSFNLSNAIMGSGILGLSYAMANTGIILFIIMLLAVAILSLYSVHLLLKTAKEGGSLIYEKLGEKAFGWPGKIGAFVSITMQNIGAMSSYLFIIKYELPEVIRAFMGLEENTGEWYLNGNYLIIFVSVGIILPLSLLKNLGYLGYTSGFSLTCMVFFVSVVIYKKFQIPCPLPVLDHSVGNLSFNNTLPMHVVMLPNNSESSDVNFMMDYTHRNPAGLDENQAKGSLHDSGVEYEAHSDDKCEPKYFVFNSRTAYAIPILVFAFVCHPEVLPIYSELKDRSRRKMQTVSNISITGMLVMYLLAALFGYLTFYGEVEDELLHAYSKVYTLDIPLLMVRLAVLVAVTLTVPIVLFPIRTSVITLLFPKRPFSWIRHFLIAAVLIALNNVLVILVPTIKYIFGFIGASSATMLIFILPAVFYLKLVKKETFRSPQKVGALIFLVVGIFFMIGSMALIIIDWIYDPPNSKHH
Sequence of ASCT1 (P43007 whole entry): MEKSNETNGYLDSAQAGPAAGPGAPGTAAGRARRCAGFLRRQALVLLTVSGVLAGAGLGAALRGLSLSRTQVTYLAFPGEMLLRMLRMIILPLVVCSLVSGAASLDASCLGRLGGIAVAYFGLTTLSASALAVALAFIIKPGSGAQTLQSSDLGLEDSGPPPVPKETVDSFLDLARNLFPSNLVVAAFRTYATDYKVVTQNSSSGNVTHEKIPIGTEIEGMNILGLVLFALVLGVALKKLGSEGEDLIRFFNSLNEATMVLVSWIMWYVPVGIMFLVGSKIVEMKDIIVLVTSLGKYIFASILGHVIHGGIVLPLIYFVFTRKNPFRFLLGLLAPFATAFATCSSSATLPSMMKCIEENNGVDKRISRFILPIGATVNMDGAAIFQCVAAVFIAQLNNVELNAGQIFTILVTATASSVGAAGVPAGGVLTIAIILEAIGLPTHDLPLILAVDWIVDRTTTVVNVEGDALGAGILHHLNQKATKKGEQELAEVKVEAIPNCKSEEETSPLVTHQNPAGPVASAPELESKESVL
Sequence of SNAT3 (Q99624 whole entry): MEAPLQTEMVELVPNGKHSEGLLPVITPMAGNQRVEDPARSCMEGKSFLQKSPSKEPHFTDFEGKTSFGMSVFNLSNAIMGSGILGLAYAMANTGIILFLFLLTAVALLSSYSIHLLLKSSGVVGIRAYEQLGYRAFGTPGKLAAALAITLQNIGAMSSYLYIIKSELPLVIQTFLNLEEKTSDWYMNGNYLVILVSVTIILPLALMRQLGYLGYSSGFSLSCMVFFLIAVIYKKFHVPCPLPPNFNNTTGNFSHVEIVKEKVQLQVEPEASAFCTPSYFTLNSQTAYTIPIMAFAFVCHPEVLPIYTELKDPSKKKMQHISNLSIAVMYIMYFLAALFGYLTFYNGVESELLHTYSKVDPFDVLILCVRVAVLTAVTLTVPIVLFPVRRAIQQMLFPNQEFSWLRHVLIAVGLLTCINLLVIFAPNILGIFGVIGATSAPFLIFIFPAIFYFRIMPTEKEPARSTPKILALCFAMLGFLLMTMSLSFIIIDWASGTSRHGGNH
Sequence of SNAT1 (Q9H2H9 whole entry): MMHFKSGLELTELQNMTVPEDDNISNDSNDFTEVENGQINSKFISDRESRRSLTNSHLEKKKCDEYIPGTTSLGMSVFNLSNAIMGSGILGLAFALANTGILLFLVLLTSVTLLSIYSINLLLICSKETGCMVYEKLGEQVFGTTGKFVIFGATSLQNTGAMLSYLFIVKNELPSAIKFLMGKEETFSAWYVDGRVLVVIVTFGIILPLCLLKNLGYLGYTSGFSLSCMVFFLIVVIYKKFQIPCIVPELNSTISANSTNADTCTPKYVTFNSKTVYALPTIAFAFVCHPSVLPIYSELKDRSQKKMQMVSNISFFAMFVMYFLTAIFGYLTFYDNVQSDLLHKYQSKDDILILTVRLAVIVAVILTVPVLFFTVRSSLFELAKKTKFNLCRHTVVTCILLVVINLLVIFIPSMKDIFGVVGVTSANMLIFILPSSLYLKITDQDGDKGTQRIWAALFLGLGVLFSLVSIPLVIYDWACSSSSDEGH
Sequence of ASCT2 (Q15758 whole entry): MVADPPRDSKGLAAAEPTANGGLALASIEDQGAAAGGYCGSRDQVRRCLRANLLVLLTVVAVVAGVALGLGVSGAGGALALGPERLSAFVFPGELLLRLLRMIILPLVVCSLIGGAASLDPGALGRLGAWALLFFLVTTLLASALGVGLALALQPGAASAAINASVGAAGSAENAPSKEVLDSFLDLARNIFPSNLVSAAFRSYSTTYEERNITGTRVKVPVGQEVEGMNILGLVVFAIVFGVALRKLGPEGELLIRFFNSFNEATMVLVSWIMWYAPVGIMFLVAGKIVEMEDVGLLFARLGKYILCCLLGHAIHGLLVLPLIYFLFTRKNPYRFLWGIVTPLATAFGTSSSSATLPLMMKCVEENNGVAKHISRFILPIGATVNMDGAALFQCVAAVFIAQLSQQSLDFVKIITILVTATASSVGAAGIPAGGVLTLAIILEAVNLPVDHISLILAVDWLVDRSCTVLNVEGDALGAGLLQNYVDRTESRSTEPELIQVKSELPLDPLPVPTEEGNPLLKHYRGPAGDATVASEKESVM

Structure (SMILES): NC1(C(=O)O)CC2CCC1C2 (centres unmarked) [BCH]
- Transporters inhibited [1]: inhibit not only all system L transporters (LAT1, LAT2, LAT3, LAT4) but also B^0AT1 (system B^0) and ATB^0,+ (system B^0,+)

Structure (SMILES): Nc1cc(COc2c(Cl)cc(C[C@H](N)C(=O)O)cc2Cl)c2oc(-c3ccccc3)nc2c1 [nanvuranlat, (2S)-2-amino-3-[4-[(5-amino-2-phenyl-1,3-benzoxazol-7-yl)methoxy]-3,5-dichlorophenyl]propanoic acid]
- Inhibition of LAT3-mediated L-[14C]leucine uptake (LAT3): no inhibitory effects
- Inhibition of LAT2-mediated L-[14C]alanine uptake (LAT2): neither nanvuranlat nor N-acetyl-nanvuranlat inhibited
- Inhibition of ASCT1-mediated L-[14C]alanine uptake (ASCT1): no significant inhibition
- GI50 (HEK293-hLAT1 cells): 1830 ± 310 nM
- Inhibition of TAT1-mediated L-[14C]tyrosine uptake (TAT1): Neither compound inhibited
- Inhibition of ASCT2-mediated L-[14C]alanine uptake (ASCT2): no significant inhibition
- Inhibition of y+LAT1-mediated L-[14C]leucine uptake (y^+LAT1): Neither compound inhibited
- Inhibition of SNAT4-mediated L-[14C]alanine uptake (SNAT4): non-significant trend towards inhibition
- Ki (LAT1 [2]): 38.7 ± 5.1 nM
- Inhibition of LAT1-mediated L-[14C]leucine uptake (LAT1 [2]; 0.1, 1 and 10 µM compound, 1 µM L-[14C]leucine, HEK293-hLAT1): inhibited LAT1 in a concentration-dependent manner
- Mode of LAT1 inhibition (Lineweaver-Burk plot) (LAT1 [2]; HEK293-hLAT1, L-[14C]leucine): competitive inhibitors
- Inhibition of SNAT3-mediated L-[14C]glutamine uptake (SNAT3): no significant inhibition
- Inhibition of B0AT1-mediated L-[14C]leucine uptake (B^0AT1): Neither compound inhibited
- Temperature dependence of cell-associated radioactivity (transport by LAT1) (LAT1 [3]): not transported by LAT1
- Inhibition of SNAT2-mediated L-[14C]alanine uptake (SNAT2): no significant inhibition
- Metabolism [4]: rapidly metabolized to its N-acetyl derivative in the liver
- Inhibition of SNAT1-mediated L-[14C]alanine uptake (SNAT1): no significant inhibition
- Inhibition of LAT2-mediated L-[14C]alanine uptake (human LAT2): neither compound exhibited inhibitory effects on LAT2
- Primary endpoint (progression-free survival) (biliary tract cancer): met its primary endpoint of improving progression-free survival
- Safety profile in clinical trials [5]: acceptable safety profile
- Growth inhibition of S2-LAT2 cells (S2-LAT2 cells): minimal effects
- Inhibition of SNAT5-mediated L-[14C]glutamine uptake (SNAT5): no significant inhibition
- Growth inhibition of S2-LAT1 cells (S2-LAT1 cells): potently inhibited the growth
- Inhibition of LAT4-mediated L-[14C]leucine uptake (LAT4): no inhibitory effects
- Inhibition of LAT1-mediated L-[14C]leucine uptake (LAT1 [6]; 1 µM compound): significantly inhibited
- Inhibition of LAT1-mediated L-[14C]leucine uptake (LAT1 [6]; 10 µM compound): significantly inhibited
- Inhibition reduction rate (LAT1 [7]): 29.8%
- Inhibition of y+LAT2-mediated L-[14C]leucine uptake (y^+LAT2): Neither compound inhibited
- Inhibition of ATB0,+-mediated L-[14C]leucine uptake (ATB^0,+): Neither compound inhibited
- Inhibition of proliferation (HEK293-hLAT2 cells): neither compound exhibited an inhibitory effect
- Inhibition of b0,+-mediated L-[14C]cystine uptake (b^0,+): Neither compound inhibited
